A selection: hits, their analogues and other compounds. The true share with any hit is near 5.8%.
GASC1 inh = inhibitors of GASC-1 (KDM4C) histone demethylase, primary screen, biochemical, single concentration HTS | inhibition, % at 12.5 µM | GST-KDM4C 2-372, H3K9me3 peptide, LANCE TR-FRET | Lysine-specific demethylase 4C (Homo sapiens), Q9H3R0 | hit rate 0.15% among 96,000;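 active = mean replicate inhibition above about 25%, with at least 55% of replicates also reaching it, limit read from the data, passing the limit was not always enough; inconclusive = only one of those two conditions met; inactive = neither condition met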
Target sequence (Q9H3R0 2-372 limits assumed): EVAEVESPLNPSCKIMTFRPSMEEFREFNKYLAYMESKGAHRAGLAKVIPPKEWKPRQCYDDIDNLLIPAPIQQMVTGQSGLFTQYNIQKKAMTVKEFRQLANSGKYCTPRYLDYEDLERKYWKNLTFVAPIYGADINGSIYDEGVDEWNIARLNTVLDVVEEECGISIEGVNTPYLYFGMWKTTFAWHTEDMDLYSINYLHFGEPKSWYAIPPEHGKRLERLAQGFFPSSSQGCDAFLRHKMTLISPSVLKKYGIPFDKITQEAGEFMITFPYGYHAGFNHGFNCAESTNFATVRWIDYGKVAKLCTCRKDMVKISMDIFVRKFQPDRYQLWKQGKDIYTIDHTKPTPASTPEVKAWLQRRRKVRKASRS
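reagent = H3K9me3 peptide substrate, Fe(II), 2-oxoglutarate | system = GST-tagged GASC-1 (JMJD2C) catalytic fragment, aa 2-372 | amount = enzyme final amount 10 nM | read-out = Fall in 671/618 emission ratio as inhibition | medium = HEPES buffer, pH 7.5, plus ascorbate | schedule = 30 min reaction, 60 min detection, RT | measured by = LANCE TR-FRET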
Pf Dd2 inh = P. falciparum Dd2 growth inhibitors, primary screen, SYBR Green fluorescence, single dose replicates; 72 h; active compounds read low; activity change, % at 10 µM; hit rate 2.3% among 94,000; AID 1159554, 2015; in the data active = activity change below about -80%; inconclusive = no clear call, values can overlap the other calls
T cruzi growth-1 = T. cruzi intracellular proliferation inhibitors, primary screen, cell-based, beta-gal Tulahuen parasites, NIH3T3 host, luminescence; inhibition, % at 8.34 µM; hit rate 5.9% among 77,000; AID 624255, 2012; T. cruzi beta-gal in NIH3T3, GalScreen luminescence, 90 h;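 active = mean inhibition above about 93%, with at least 55% of replicates each passing it, limit read from the data, passing the limit was not always enough; inconclusive = only one of those two conditions holds; inactive = neither condition holds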
IDH1 mut inh = inhibitors of IDH1 R132H reductase, primary screen, biochemical, plate reader, single point | Isocitrate dehydrogenase [NADP] cytoplasmic (Homo sapiens), O75874 | diaphorase/resazurin fluorescence, 60 min | inhibition, % at 10 µM | hit rate 0.18% among 70,000 | AID 624101, 2012; in the data active = inhibition above about 34%; inconclusive = no clear call, values can overlap the other calls; inactive = below about 11%
T cruzi growth-2 = T. cruzi intracellular proliferation inhibitors, confirmation, cell-based, NIH3T3 host, beta-gal parasite, luminescence, cherry-pick; shares compounds with T cruzi growth-1; T. cruzi beta-gal in NIH3T3, GalScreen luminescence, 90 h; inhibition, % at 8.35 µM; hit rate 72% among 5,600; AID 651739, 2012;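 active = mean replicate inhibition above about 95% and at least 55% of replicates individually reaching it, limit read from the data; inconclusive = only one of the two criteria is met; inactive = neither criterion is met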
T cruzi growth-3 = inhibitors of intracellular T. cruzi replication, confirmation, NIH3T3 host cells, beta-gal parasites, cherry-pick, set 2 | shares compounds with T cruzi growth-1 | T. cruzi beta-gal in NIH3T3, GalScreen luminescence, 90 h | inhibition, % at 2.09 µM | hit rate 21% among 5,600 | AID 651740, 2012;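 active = mean inhibition above about 95%, with at least 55% of replicates also reaching it, limit read from the data; inconclusive = meets just one of the two conditions; inactive = meets neither condition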
NIH3T3 tox = cytotoxicity in mouse NIH/3T3 fibroblasts, confirmation, cytotoxicity control for T. cruzi proliferation inhibitor project, cell-based, cherry-pick, single point; NIH/3T3 viability, CellTiter-Glo ATP luminescence, 90 h; cytotoxicity (signal decrease), % at 8.35 µM; shares compounds with T cruzi growth-1; hit rate 14% among 5,600; AID 651742, 2012;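 active = mean signal decrease across replicates above about 35% based on untreated-well scatter, with enough replicates individually passing, limit read from the data; inconclusive = no rule stated though some were filed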
NIH3T3 tox 2 = NIH/3T3 fibroblast cytotoxicity, confirmation, cytotoxicity control, cell-based, cherry-pick, single point, set 2. shares compounds with T cruzi growth-1. hit rate 56% among 5,600. AID 651744, 2012. NIH/3T3 viability, CellTiter-Glo ATP luminescence, 90 h. inhibition, % at 24.9 µM;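 active = mean loss of cell viability signal at or above a set limit, and enough replicates individually reaching it; inconclusive = meets only the mean limit or only the replicate share; inactive = meets neither condition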
Each line names hits and unclear results; the compound was inactive in the other large screens (follow-up assays come after a bar, where shown).

CN1CCN(C(=S)SCC(=O)Nc2nc(=O)c3ccccc3s2)CC1	none (no result: GASC1 inh, Pf Dd2 inh, T cruzi growth-1)
CC1(C)Cc2c(sc3c2c2ncnn2c2nnc(SCC(=O)NCc4ccccc4)n32)CO1	none (no result: GASC1 inh, Pf Dd2 inh, T cruzi growth-1)
O=C(c1ccccc1)N1CC[C@@H]2[C@H]1c1cc(-c3ccccc3F)ccc1N[C@@H]2CO	T cruzi growth-1 110 (no result: IDH1 mut inh) | T cruzi growth-2 100 | T cruzi growth-3 inactive | NIH3T3 tox inactive | NIH3T3 tox 2 30
C[C@H]1CN([C@@H](C)CO)S(=O)(=O)c2ccc(C#CC3CCCC3)cc2O[C@@H]1CN(C)C	T cruzi growth-1 100 | T cruzi growth-2 105 | T cruzi growth-3 inactive | NIH3T3 tox inactive | NIH3T3 tox 2 104
CCn1c(SCc2nc3ccccc3[nH]2)nnc1-c1cccc(Cl)c1	none (no result: GASC1 inh, Pf Dd2 inh, T cruzi growth-1)
COc1cccc(NC(=O)N2[C@H](CO)[C@H](c3ccccc3)[C@@H]2CNC(C)C)c1	T cruzi growth-1 115 (no result: IDH1 mut inh) | T cruzi growth-2 inactive | T cruzi growth-3 inactive | NIH3T3 tox inactive | NIH3T3 tox 2 inactive
C[C@@H]1CN([C@H](C)CO)C(=O)c2cc(NC(=O)Nc3cccc4ccccc34)ccc2O[C@@H]1CN(C)Cc1ccc(Cl)c(Cl)c1	T cruzi growth-1 inconclusive | T cruzi growth-2 inactive | T cruzi growth-3 inactive | NIH3T3 tox 36 | NIH3T3 tox 2 25
Cc1ccc(NC(=O)Cn2nc([N+](=O)[O-])cc2C)cc1	none (no result: GASC1 inh, Pf Dd2 inh, T cruzi growth-1)
Cc1noc(C)c1S(=O)(=O)N(C)C[C@H]1OCCCC[C@@H](C)Oc2ccc(NC(=O)Nc3cccc4ccccc34)cc2C(=O)N([C@@H](C)CO)C[C@@H]1C	Pf Dd2 inh inconclusive, T cruzi growth-1 105 | T cruzi growth-2 107 | T cruzi growth-3 inactive | NIH3T3 tox inactive | NIH3T3 tox 2 inactive
Cc1ccc(N(C(C)C(=O)NC2CC2)S(C)(=O)=O)cc1 (configuration not stated)	none (no result: GASC1 inh, Pf Dd2 inh, T cruzi growth-1)
N#Cc1c(NC(=O)Cn2c(=O)oc3ccccc32)sc2c1CCCC2	none (no result: GASC1 inh, Pf Dd2 inh, T cruzi growth-1)
COc1ccccc1C#Cc1ccc([C@H]2[C@@H](CO)N3CCCCN(C(=O)C4CCCC4)C[C@@H]23)cc1	T cruzi growth-1 117.9 (no result: GASC1 inh, IDH1 mut inh) | T cruzi growth-2 101.4 | T cruzi growth-3 105.4 | NIH3T3 tox inconclusive | NIH3T3 tox 2 70.8
C[C@@H]1CN([C@@H](C)CO)C(=O)c2cc(NC(=O)Cc3cn(C)c4ccccc34)ccc2O[C@@H]1CN(C)Cc1ccc(Oc2ccccc2)cc1	T cruzi growth-1 93 | T cruzi growth-2 96 | T cruzi growth-3 inconclusive | NIH3T3 tox inactive | NIH3T3 tox 2 76
COc1ccccc1NC(=O)N[C@@H]1CC[C@H](CCn2cc(C3(O)CCCC3)nn2)O[C@H]1CO	none
C[C@@H]1CCCCO[C@@H](CN(C)C(=O)Nc2ccc(C(F)(F)F)cc2)[C@@H](C)CN([C@H](C)CO)C(=O)c2cc(NC(=O)Nc3ccc4c(c3)OCO4)ccc2O1	none (no result: T cruzi growth-1)
COC(=O)[C@@H]1[C@@H](CO)[C@@H]2Cn3c(ccc(C4=CCCCC4)c3=O)[C@@H]2N1CCC(F)(F)F	none (no result: Pf Dd2 inh, IDH1 mut inh)
N#C[C@H]1[C@@H](c2ccc(C3=CCCC3)cc2)[C@@H](CO)N1C(=O)NC1CCCCC1	none (no result: T cruzi growth-1, IDH1 mut inh)
C[C@H]1CCCCO[C@@H](CN(C)Cc2ccc(C(F)(F)F)cc2)[C@@H](C)CN([C@@H](C)CO)C(=O)c2cc(NC(=O)c3ccncc3)ccc2O1	none
CN(C)CC(=O)N1[C@H](C(=O)NC2CCCC2)[C@@H](CO)[C@@H]2Cn3c(ccc(-c4ccc(F)cc4)c3=O)[C@@H]21	T cruzi growth-1 105 (no result: IDH1 mut inh) | T cruzi growth-2 inactive | T cruzi growth-3 inactive | NIH3T3 tox inactive | NIH3T3 tox 2 inactive
C[C@@H](NC(=O)C[C@H]1CC[C@H]2[C@@H](COC[C@@H](O)CN2Cc2ccc(C(F)(F)F)cc2)O1)c1ccccc1	T cruzi growth-1 inconclusive (no result: IDH1 mut inh) | T cruzi growth-2 inactive | T cruzi growth-3 inactive | NIH3T3 tox inactive | NIH3T3 tox 2 inactive
